This is a sample that favours compounds with a hit; in the whole collection about 2.3% have one here.
EWS-Fli block – blocks EWS/Fli oncoprotein-driven transcription | A673 NR0B1-luciferase reporter, viability-normalised | inhibition, % at 12.6 µM | 350,000 compounds, 0.67% hits | AID 651661;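 active = mean inhibition of at least 50% after viability correction, with every replicate also passing that limit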;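 note: firefly luciferase signal divided by Alamar Blue viability fluorescence both relative to DMSO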
Env fusion inh – blocks HIV Env-driven cell-cell fusion. HeLa-JRFL Env/CEM21 cell fusion, luciferase. inhibition, % at 12.3 µM. 360,000 compounds, 1.1% hits;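 active = mean replicate inhibition score of at least 50 and every replicate individually at or above 50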;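 note: 0% = plate neutral controls and 100% = maraviroc near 300 nM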
FN deposition inh – fibronectin deposition inhibition | AH1F fibroblasts, Alexa488-fibronectin deposition fluorescence, overnight | inhibition, % at 12.6 µM | 350,000 compounds, 0.086% hits;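 active = mean inhibition across replicates of 30% or more, regardless of how many single replicates reach that level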;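 note: positive control wells lacked labelled fibronectin entirely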
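Material: AH1F fibroblast monolayer depositing Alexa488-labelled fibronectin into matrix / Amount: 10000 AH1F cells per well / Signal: fluorescence 485/525 nm / Medium: DMEM, 2% serum / Compound: single dose, pinned / Incubation: 1 h cell adhesion before compound, then overnight fibronectin incubation / Reagent: Alexa488-FN, 24 nM final / Read-out: inhibition of fibronectin deposition signal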
CFTR F508del cor – CFTR F508del correction in bronchial cells; AID 720511; CFBE cells, YFP halide quenching; stimulated with forskolin plus potentiator P3; % fluorescence drop versus neutral controls; activity (quench increase), % at 7.58 µM; 350,000 compounds, 0.36% hits;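 active = mean added fluorescence quench of at least 8% versus neutral control, with both replicates also reaching 8%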;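 note: cells transiently co-express mutant CFTR-F508del with the halide-sensitive YFP; corrector assay measuring rescue of mutant channel to the surface after 24 h compound exposure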
PGC1a acetyl inh – lowers PGC1a acetylation signal in U2OS cells; AlphaScreen anti-acetyl-lysine; with virally co-expressed GCN5 acetyltransferase; inhibition, % at 15.6 µM; 350,000 compounds, 0.17% hits;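 active = every replicate shows inhibition of at least 40%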;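 note: 0% = neutral control wells and 100% = positive control wells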
PAX8 reporter – inhibitors of PAX8 transcriptional activity in RMG-I cells; RMG-I TPO-luciferase reporter, SteadyGlo, 24 h; inhibition, % at 12.6 µM; 360,000 compounds, 1.2% hits; AID 652154;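 active = mean replicate inhibition at least 60% with every replicate also reaching 60%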;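 note: luciferase light reporting Pax8 driven TPO promoter activity; plate controls were median of neutral control wells for no effect and mitoxantrone controls for full effect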
* = called active by the depositor; ? = inconclusive; . = not tested or not shown; ! = repeats disagree; [ ] = another dose, or the depositor's remark.

SMILES	EWS-Fli block	Env fusion inh	FN deposition inh	CFTR F508del cor	PGC1a acetyl inh	PAX8 reporter
CC(=O)Oc1ccc(OC(C)=O)c(SCCCCCCl)c1	54*	-8	6	0	.	15
C[C@@H]1CN([C@H](C)CO)S(=O)(=O)c2ccc(C#CC3CC3)cc2O[C@@H]1CN(C)S(C)(=O)=O	-6	14[16.7 µM]	1	1	6	-6
CC1CCN(C(=O)C2COc3ccccc3O2)CC1 (stereo not drawn)	-15	.	0	16*	4	-27
CO[C@H]1CN(C)C(=O)c2ccc(NC(=O)Cc3ccccc3)cc2OC[C@@H](C)N(C)C[C@H]1C	-6	16[16.7 µM]	13	0	3	2
Cc1cccc(-n2ncc3c(NCc4cccnc4)ncnc32)c1	-105	-25	-3	-5	-15	-188
Cc1ccc(S(=O)(=O)Nc2ccc3c(c2)C(=O)N([C@H](C)CO)C[C@@H](C)[C@@H](CN(C)Cc2ccc(Cl)c(Cl)c2)OCCCC[C@H](C)O3)cc1	3	.	2	-2	13	55
COc1ccc(NC(=O)COc2ccc(N(C)S(=O)(=O)c3ccc(Cl)cc3)cc2)cc1OC	31	57*	1	-3	-19	42
C[C@H](CO)N1C[C@H](C)[C@@H](CN(C)C(=O)Nc2ccc(F)cc2)Oc2c(NC(=O)c3cnccn3)cccc2C1=O	12	0[16.7 µM]	.	-3	-1	11
Cc1ccc(NC(=O)Cn2ncc(Cl)c(Cl)c2=O)cc1S(=O)(=O)N1CCCCC1	?	9	7	-1	-90	90*
COc1ccc(C(=O)O/N=C(\N)c2ccccn2)cc1	44	70*	0	-2	-12	121*
CO[C@@H]1CN(C)C(=O)c2cc(NC(=O)C3CCC3)ccc2OC[C@@H](C)N(Cc2ccncc2)C[C@H]1C	3	17[16.7 µM]	12	3	-4	.
C[C@H](CO)N1C[C@H](C)[C@@H](CN(C)CC2CCCCC2)OCCCC[C@H](C)Oc2ccc(N(C)C)cc2C1=O	-3	13[16.7 µM]	.	0	-18	-3
O=C(C[C@@H]1CC[C@@H](NS(=O)(=O)c2ccc(F)cc2)[C@@H](CO)O1)NC1CCCCC1	4	0[16.7 µM]	6	-2	-3	8
O=S(=O)(c1cccc(-c2nnc(-c3ccc(Br)cc3)o2)c1)N1CCCCCC1	.	60*	6	.	17	.
Cc1[nH]c2ccc(C(C)C)cc2c1CC(=O)O	3	11	-5	0	76*	15
COCC(=O)N(C)C[C@H]1Oc2cc(C3=CCCC3)ccc2S(=O)(=O)N([C@H](C)CO)C[C@@H]1C	-15	12[16.7 µM]	.	1	-2	11
Clc1ccc(N(CC2CO2)CC2CO2)cc1 (stereo not drawn)	0	14	-10	8.1*	.	28
Cc1ccc(S(=O)(=O)Nc2ccc3c(c2)C(=O)N([C@H](C)CO)C[C@H](C)[C@H](CN(C)S(=O)(=O)c2ccc(C)cc2)OCCCC[C@H](C)O3)cc1	11	-37[16.7 µM]	0	0	9	63*
COc1ccc(Oc2nc3c(c(=O)n(C)c(=O)n3C)n2C)cc1	7	?	-2	1	19	-7
O=C(Cc1ccccn1)NCC[C@@H]1CC[C@@H](NS(=O)(=O)c2ccc(Cl)cc2)[C@H](CO)O1	-1	12[16.7 µM]	-9	2	0	10
C/C(=N\NC(=O)c1cc(C)nc2ccccc12)c1ccccn1	40	61*	7	2	.	26
CC(C)c1ccc(/C=C2\SC(=S)N(CCC(=O)N3CCCCC3CCO)C2=O)cc1 (stereo not drawn)	.	56*	-3	-3	25	38
C[C@@H]1CN([C@@H](C)CO)C(=O)c2cc(NC(=O)Nc3cccc4ccccc34)ccc2O[C@@H](C)CCCCO[C@H]1CN(C)Cc1ccc2c(c1)OCO2	77*	11[16.7 µM]	.	-5	-5	7
CCNc1nc2c(c(=O)n(C)c(=O)n2C)n1Cc1ccc(Cl)cc1	22	60*	-5	1	26	23
CCC(=O)N1CC2(C1)[C@H](c1ccc(-c3ccc(C#N)cc3)cc1)[C@@H](CO)N2C(C)=O	-4	.	.	1	11	.
SMILES	EWS-Fli block	Env fusion inh	FN deposition inh	CFTR F508del cor	PGC1a acetyl inh	PAX8 reporter
COc1ccc(CC(=O)Nc2ccccc2N2CCCC2)cc1	-4	5	0	-1	.	3
O=C(Cc1ccncc1)N1CC(=O)N2[C@H](C1)[C@H](c1ccc(C3=CCCC3)cc1)[C@@H]2CO	-13	.	.	1	0	-21
C[C@H](CO)N1C[C@H](C)[C@@H](CN(C)S(=O)(=O)c2ccc(F)cc2)OCCCC[C@H](C)Oc2ccc(NC(=O)Nc3ccc(C(F)(F)F)cc3)cc2C1=O	1	57*[16.7 µM]	-5	7	10	34
COc1cccc(Nc2nc(C(N)CCc3ccccc3)cs2)n1 (stereo not drawn)	25	70*	-6	0	-16	20
COc1ccc(NC(=O)C2CCN(c3cc(-c4ccccc4)nc4ncnn34)CC2)cc1OC	.	60*	2	.	.	.
O=C(CCCCCn1c(=S)[nH]c2ccc(N3CCOCC3)cc2c1=O)NCc1ccc(Cl)cc1	2	0	-6	-1	2	7
CC(C)(CO)CNc1ccn2nccc2n1	-11	38	4	2	43*	-29
COCC(=O)N(C)C[C@@H]1Oc2cc(C#CCC3CCCC3)ccc2S(=O)(=O)N([C@@H](C)CO)C[C@@H]1C	3	6[16.7 µM]	.	-5	-6	74*
C[C@@H]1CN([C@@H](C)CO)S(=O)(=O)c2ccc(C#CC3CC3)cc2O[C@H]1CN(C)C(=O)Cc1ccncc1	-2	-12[16.7 µM]	-1	-1	-2	.
CO[C@H]1CN(C)C(=O)c2ccc(NC(=O)c3cc(C)on3)cc2OC[C@H](C)N(CC2CC2)C[C@@H]1C	-17	.	-8	-2	-17	1
CCOc1ccccc1-c1cc(C(=O)N/N=C/c2cccnc2)c2ccccc2n1	0	11	-8	0	.	-1
O=C(CSc1nc2ccc(Cl)cc2[nH]1)c1c[nH]c2ccccc12	0	-2	-5	0	16	22
COc1ccc2c3c(n(C)c2c1)[C@H](CO)N(C(=O)Nc1ccc(F)cc1)CC31CCN(S(=O)(=O)c2cccc(C)c2)CC1	-6	.	3	5	-1	89*
O=C(C[C@H]1CC[C@@H](NS(=O)(=O)c2ccc(F)cc2)[C@@H](CO)O1)NCc1ccccc1F	-9	.	-8	0	-2	.
Cc1ccc2nc(SCC(=O)Nc3ccccc3N3CCOCC3)c(C#N)cc2c1	.	.	.	.	-2	.

Screening data as filed in PubChem BioAssay.
